Measured values of several laboratories.
Target: cGMP-dependent protein kinase 2 (PRKG2, Homo sapiens, UniProt Q13237)
One construct used (Q13237 1-762): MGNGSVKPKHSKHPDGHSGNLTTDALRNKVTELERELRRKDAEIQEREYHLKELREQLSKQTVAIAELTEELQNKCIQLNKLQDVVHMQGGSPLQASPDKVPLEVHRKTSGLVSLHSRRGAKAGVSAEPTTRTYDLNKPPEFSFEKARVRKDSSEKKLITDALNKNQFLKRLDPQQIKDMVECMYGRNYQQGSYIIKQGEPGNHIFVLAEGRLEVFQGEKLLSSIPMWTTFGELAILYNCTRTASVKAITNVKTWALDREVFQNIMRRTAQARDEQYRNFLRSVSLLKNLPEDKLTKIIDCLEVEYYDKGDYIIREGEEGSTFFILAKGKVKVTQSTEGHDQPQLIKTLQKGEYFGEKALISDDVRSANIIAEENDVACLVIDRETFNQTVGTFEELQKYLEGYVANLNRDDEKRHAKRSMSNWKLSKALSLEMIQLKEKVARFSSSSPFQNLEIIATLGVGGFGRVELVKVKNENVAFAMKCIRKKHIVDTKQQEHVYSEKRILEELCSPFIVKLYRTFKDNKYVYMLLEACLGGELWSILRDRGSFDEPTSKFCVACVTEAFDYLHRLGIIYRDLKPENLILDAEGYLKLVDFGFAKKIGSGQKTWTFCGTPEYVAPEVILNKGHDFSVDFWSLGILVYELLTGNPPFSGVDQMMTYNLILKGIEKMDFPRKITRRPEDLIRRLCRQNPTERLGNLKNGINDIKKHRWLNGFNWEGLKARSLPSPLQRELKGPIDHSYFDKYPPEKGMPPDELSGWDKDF

Compound	effect on	mode	technique	concentration	quantity	result
Nc1ncc(-c2nc(N3CCOCC3)nc(N3CCOCC3)n2)c(C(F)F)n1	binding	–	competition with immobilised ligand	10 µM	remaining binding	90%
Cc1nn(C)cc1-c1nc2c(N3CCN(Cc4ccc(Cl)cc4)CC3)c(Cl)cnc2[nH]1	binding	–	competition with immobilised ligand	1 µM	remaining binding	92%
COc1ncccc1-c1cnn2ccc(N3CCN(C(=O)OC(C)C)CC3)nc12	binding	–	competition with immobilised ligand	1 µM	remaining binding	88%
O=c1[nH]c2ccccc2n1C1CCN(Cc2ccc(-c3[nH]c4cc5ncnc5cc4nc3-c3ccccc3)cc2)CC1	cell-free assay	–	–	0.5 µM	remaining signal	96.8%
Cn1cncc1[C@](O)(COc1ccc(C#N)cc1-c1ccc(OC(F)(F)F)cc1)c1ccc(C#N)cc1	cell-free assay	–	competition with immobilised ligand	1 µM	remaining binding	100%
Cn1cc(-c2cccc(N3CCc4c(sc5c4CC(C)(C)C5)C3=O)c2CO)cc(Nc2ccncn2)c1=O	enzyme activity	inhibitor	–	1 µM	inhibition	2%
CC(C)(C)c1cc(C=C(C#N)C#N)cc(Br)c1O	enzyme activity	inhibitor	–	0.5 µM	remaining activity	87.6%
Cn1cc(-c2cc(F)cc(N3CCn4c(cc5c4CCCC5)C3=O)c2CO)cc(Nc2ccc(N3CCN(C4COC4)CC3)cn2)c1=O	enzyme activity	inhibitor	–	0.1 µM	inhibition	11%
N#CC1(c2ccccn2)CCN(Cc2cc(C(=O)O)c(=O)n3ccccc23)CC1	cell-free assay	–	competition with immobilised ligand	1 µM	remaining binding	95%
